Reference: ChEMBL document CHEMBL1148287, “Design of potent, selective, and orally bioavailable inhibitors of cysteine protease cathepsin k” (J Med Chem, 2004)

Tests used:
[1] = biological target: T1, Cathepsin K (Homo sapiens, UniProt P43235); experiment: Concentration required to inhibit 50% of cysteine protease cathepsin K of human
T1 sequence (P43235 whole entry): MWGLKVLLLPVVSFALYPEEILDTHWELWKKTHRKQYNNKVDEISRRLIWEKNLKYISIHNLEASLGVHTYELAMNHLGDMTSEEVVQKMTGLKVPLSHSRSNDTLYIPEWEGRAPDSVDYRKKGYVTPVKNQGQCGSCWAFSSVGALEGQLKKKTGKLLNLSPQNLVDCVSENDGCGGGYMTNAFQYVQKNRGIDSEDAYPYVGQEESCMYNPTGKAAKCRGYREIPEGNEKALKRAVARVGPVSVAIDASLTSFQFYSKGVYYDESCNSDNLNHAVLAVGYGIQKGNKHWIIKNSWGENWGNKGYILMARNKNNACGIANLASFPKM
Outline: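 Reactions were started by adding inhibitor plus substrate to enzyme. AMC fluorescence (ex 360/em 440) progress curves were followed over 2.3 h at varied inhibitor concentrations. IC50 was fitted as rate = Vmax/(1+[I]/IC50).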

[2] = Selectivity as ratio between IC50 against Cathepsin B and IC50 against Cathepsin K
Outline: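 Human liver cathepsin B and recombinant human cathepsin K were each run with Cbz-Phe-Arg-AMC at 10 μM final (Km 400 and 70 μM). Both used pH 5.5 acetate/DTT/NaCl buffer, 10% DMSO, 30 °C and a 2.3 h fluorescence progress-curve read (ex 360/em 440). IC50s were fitted from rate vs [I], and the ratio of the two IC50s was taken.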

[3] = biological target: Cathepsin (H and K) (Homo sapiens) (UniProt P09668+P43235); experiment: Selectivity for Cathepsins H and K, ratio of IC50; format: protein assay
Outline: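 Human liver cathepsin H was run with L-Arg-β-naphthalamide at 50 μM final (Km 195 μM), read at ex 340/em 420. Human cathepsin K used Cbz-Phe-Arg-AMC at 10 μM, read at ex 360/em 440. Both were at pH 5.5 with DTT/NaCl and 10% DMSO at 30 °C, with 2.3 h progress curves. IC50s were fitted from rate vs [I] and ratioed.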

[4] = species: Homo sapiens; experiment: Selectivity as ratio between IC50 against Cathepsin V and IC50 against Cathepsin K
Outline: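 Conditions were pH 5.5 acetate buffer with 10 mM DTT, 120 mM NaCl and 10% DMSO at 30 °C, with fluorescence progress curves over 2.3 h. The IC50 fits gave the ratio.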

[5] = biological target: T2, Cathepsin K (Rattus norvegicus, UniProt O35186); experiment: Inhibition of cysteine protease cathepsin K of rat
T2 sequence (O35186 whole entry): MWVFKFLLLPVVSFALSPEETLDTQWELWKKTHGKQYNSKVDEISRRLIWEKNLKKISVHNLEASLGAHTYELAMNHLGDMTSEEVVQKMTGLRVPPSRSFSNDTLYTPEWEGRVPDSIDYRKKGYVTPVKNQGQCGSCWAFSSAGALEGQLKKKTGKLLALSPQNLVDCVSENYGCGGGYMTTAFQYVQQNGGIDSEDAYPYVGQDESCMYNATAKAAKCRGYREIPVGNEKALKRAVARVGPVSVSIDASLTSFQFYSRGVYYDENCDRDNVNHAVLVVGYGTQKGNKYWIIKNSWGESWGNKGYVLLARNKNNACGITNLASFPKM

[6] = Selectivity as ratio between IC50 against Cathepsin L and IC50 against Cathepsin K
Outline: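 Both assays used pH 5.5 acetate/DTT/NaCl, 10% DMSO, 30 °C and AMC fluorescence progress curves over 2.3 h. IC50s were fitted from rate vs [I] and taken as a ratio.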

[7] = Selectivity ratio between IC50 against Cathepsin S and IC50 against Cathepsin K
Outline: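 Recombinant human cathepsin S was run with Cbz-Val-Val-Arg-AMC at 10 μM final (Km >100 μM); human cathepsin K used Cbz-Phe-Arg-AMC at 10 μM. Both were in pH 5.5 sodium acetate with 10 mM DTT, 120 mM NaCl and 10% DMSO at 30 °C, with AMC fluorescence progress curves over 2.3 h. The ratio was taken from the fitted IC50s.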

[8] = Percent instability was measured by Rat S9 liver […] metabolism assay, in vitro; format: ADME, Liver S9 fraction; conditions: read-out: Activity
Outline: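 Rat S9 liver metabolism, read as % metabolized after 1 h incubation at 37 °C, run in duplicate.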

[9] = Compound was tested for its cell permeability in the Madin-Darby canine kidney cell monolayer transport assay; format: ADME, Canis lupus familiaris; conditions: dog, MDCK; read-out: Activity

Chain of Cathepsin (H and K) (Homo sapiens) (P09668 whole entry, looked up, one chain of several): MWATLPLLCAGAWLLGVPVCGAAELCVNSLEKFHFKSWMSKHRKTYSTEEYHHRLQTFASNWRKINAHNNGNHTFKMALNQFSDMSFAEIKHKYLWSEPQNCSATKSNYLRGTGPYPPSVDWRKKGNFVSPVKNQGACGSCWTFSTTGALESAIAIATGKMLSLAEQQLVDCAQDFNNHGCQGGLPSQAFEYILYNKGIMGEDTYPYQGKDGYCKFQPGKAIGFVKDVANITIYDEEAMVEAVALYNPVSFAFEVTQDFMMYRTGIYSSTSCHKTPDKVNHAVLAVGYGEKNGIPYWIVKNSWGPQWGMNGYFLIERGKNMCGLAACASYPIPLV

IC50 [1] [nM] | Ratio [2] | Ratio [3] | Ratio [4] | IC50 [5] [nM] | Ratio [6] | Ratio [7] | metabolised [8] [%] | Papp [9] [×10⁻⁶ cm/s] | SMILES
15 | > 830 | > 830 | 140 | 1100 | 290 | 130 | – | – | CCCC[C@H](NC(=O)OC(C(C)C)C(C)C)C(=O)C(=O)Nc1ccnn1C1CCC1
5.1 | – | – | – | – | – | – | – | – | CCCC[C@H](NC(=O)OC(C(C)C)C(C)C)C(=O)C(=O)Nc1ccon1
0.24 | – | – | – | – | – | 4.2 | – | – | CCCC[C@H](NC(=O)OC(C(C)C)C(C)C)C(=O)C(=O)Nc1[nH]ncc1Br
95 | – | – | – | – | – | – | – | – | CCCC[C@H](NC(=O)OC(C(C)C)C(C)C)C(=O)C(=O)Nc1cccnc1
250 | – | – | – | – | – | – | – | – | CCCC[C@H](NC(=O)OC(C(C)C)C(C)C)C(=O)C(=O)Nc1ccc2ccccc2n1
360 | – | – | – | – | – | – | – | – | CC(C)C(OC(=O)N[C@@H](C)C(=O)C(=O)NCc1cccs1)C(C)C
39 | > 320 | > 320 | 120 | 2700 | 260 | 59 | – | – | CCCC[C@H](NC(=O)OC(C(C)C)C(C)C)C(=O)C(=O)Nc1ccnn1CC(C)C
2.54 | – | – | – | – | – | – | – | – | CCCC[C@H](NC(=O)OC(C(C)C)C(C)C)C(=O)C(=O)N[C@H](C)c1ccccc1
– | – | – | – | – | – | 4.6 | – | – | CCCC[C@H](NC(=O)OC(C(C)C)C(C)C)C(=O)C(=O)Nc1cc(C)[nH]n1
26 | – | – | – | 1500 | – | – | – | – | CCCC[C@H](NC(=O)OC(C(C)C)C(C)C)C(=O)C(=O)Nc1ccnn1CC
87 | – | – | – | – | – | – | – | – | CCC(C)[C@H](NC(=O)OC(C(C)C)C(C)C)C(=O)C(=O)NCc1cccs1 (stereo partly drawn)
0.26 | – | – | – | – | – | 2.3 | – | – | CCCC[C@H](NC(=O)OC(C(C)C)C(C)C)C(=O)C(=O)Nc1[nH]nc2cccc(F)c12
62 | > 200 | – | 19 | 1200 | 40 | 8.3 | – | – | CCCC[C@H](NC(=O)OC(C(C)C)C(C)C)C(=O)C(=O)Nc1ccnn1-c1ccccn1
12000 | – | – | – | – | – | – | – | – | CC(C)C(OC(=O)NCC(=O)C(=O)NCc1cccs1)C(C)C
0.21 | 1200 | 1700 | 9.1 | 1.8 | 25 | 4.1 | – | – | CCCC[C@H](NC(=O)OC(C(C)C)C(C)C)C(=O)C(=O)Nc1[nH]ncc1-c1ccccc1
62 | – | – | – | 1600 | – | – | – | – | CCCC[C@H](NC(=O)OC(C(C)C)C(C)C)C(=O)C(=O)Nc1ccnn1CCC(C)(C)C
27 | > 470 | > 470 | 63 | 1700 | 220 | 41 | – | – | CCCC[C@H](NC(=O)OC(C(C)C)C(C)C)C(=O)C(=O)Nc1ccnn1CC1CC1
1.7 | – | – | – | – | – | 3.6 | – | – | CCCC[C@H](NC(=O)OC(C(C)C)C(C)C)C(=O)C(=O)Nc1[nH]ncc1C(=O)OCC
0.47 | 1100 | 2100 | 14 | 5.5 | 26 | 1.7 | 68 | 37 | CCCC[C@H](NC(=O)OC(C(C)C)C(C)C)C(=O)C(=O)Nc1[nH]ncc1C
25 | > 500 | > 500 | 19 | 470 | 44 | 5.4 | – | – | CCCC[C@H](NC(=O)OC(C(C)C)C(C)C)C(=O)C(=O)Nc1ccnn1-c1ccncc1
